System: T98G, U87MG and E98
Assay: Viability after Gefitinib
Type: cell-based, human
Details: 72 hours, 10 µM
Method in brief: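 Cells were seeded at 3–5 × 10³/well in 96-well plates and allowed to attach. After 24 h the test compound was added, and viability was read at 72 h by CellTiter-Glo luminescence, normalized as % of control. U87MG and E98 were grown in DMEM and T98G in Eagle MEM, each with 10% heat-inactivated FBS, at 37°C and 5% CO2.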

COc1cc2ncnc(Nc3ccc(F)c(Cl)c3)c2cc1OCCCN1CCOCC1 [Gefitinib]
sensitivity of cell lines (viability): resistance

Reference: article PMC7425423 (Brain Communications, 2020)
